Experimental data from PMC8896403 (Cancer chemotherapy and pharmacology, 2021).
“And” between values parts separate entries of the source, which are not always exact repeats. Equal entries are not always repeated. Where two headings read alike, the source gives them in different places.

What was measured:
[1] = cited from earlier work
[2] = dog; cited from earlier work
P-gp = conditions: cited from earlier work
human DIPG cell lines = conditions: cited from earlier work
high-grade gliomas = conditions: in combination with bevacizumab, twelve patients; cited from earlier work
[3] = cited from earlier work; remark: listed apart in the source
[4] = human plasma; cited from earlier work
[5] = Protein binding in murine plasma; type: in vitro ADME; conditions: murine plasma compartment
[6] = Clearance predicted for the mouse by body surface area scaling; conditions: body surface area scaling from dog and rat
[7] = cited from earlier work; remark: listed apart in the source
[8] = cited from earlier work; remark: listed apart in the source
[9] = Plasma and brain pharmacokinetics of panobinostat in CD-1 female mice; type: in vivo
In short: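 Single tail-vein dose of 15 mg/kg (3 mg/mL in PBS with 20% DMSO and 20% PEG-400) given to 12 mice, with 3 killed at each of 1, 2, 4 and 7 h. Heparinized plasma and brains frozen at −80 °C. LC–MS with internal standard, using 9-point 1–500 ng/mL calibration fitted by 1/x2 regression. Cmax taken as highest observed concentration, AUC1–7 by trapezoidal rule, and clearance from a […] model.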

refractory solid tumors = conditions: 9 pediatric patients; cited from earlier work
[10] = rat; cited from earlier work
DIPG cultures = conditions: cited from earlier work
[11] = IP and IV administration; cited from earlier work
[12] = design: species or system human
[13] = murine plasma; cited from earlier work
[14] = intraperitoneal injection, single time-point 4 h
[15] = female, CD-1, mouse, brain, intravenous, 15 mg/kg
[16] = female, CD-1, mouse, brain, iv, 15 mg/kg
[17] = female, CD-1, mouse, brain/plasma, iv, 15 mg/kg
[18] = female, CD-1, mouse, plasma, intravenous, 15 mg/kg
[19] = female, CD-1, mouse, plasma, iv, 15 mg/kg

SMILES: COc1cc2c(Nc3ccc(Br)cc3F)ncnc2cc1OCC1CCN(C)CC1 [vandetanib]
- concentrations in the brain after inhibition of P-gp with everolimus [1]: increased concentrations

SMILES: Cc1nc(Nc2ncc(C(=O)Nc3c(C)cccc3Cl)s2)cc(N2CCN(CCO)CC2)n1 [dasatinib]
- concentrations in the brain after inhibition of P-gp with everolimus [1]: increased concentrations

SMILES: Cc1[nH]c2ccccc2c1CCNCc1ccc(/C=C/C(=O)NO)cc1 [panobinostat, 2-hydroxypropanoic acid, compound with 2-(E)-Nhydroxy-3-[4-[[[2-(2-methyl-1H-indol-3-yl)ethyl]amino]methyl]phenyl]-2-propenamide]
- volume of distribution [2]: 42 L/kg
- P-gp substrate status (P-gp): substrate of P-gp
- IC50 (human DIPG cell lines; prior DIPG models): 28.3 nM
- IC50 (human DIPG cell lines; range in human DIPG cell lines): 12.1 to 28.3 nM
- median progression free survival (PFS) (high-grade gliomas): 4.3 months
- patients achieving a partial response (high-grade gliomas): Three
- patients with stable disease (high-grade gliomas): 6 patients
- brain penetration in clinical reports [3]: minimal to no brain penetration
- concentrations in the CSF ([3]; prior studies): negligible concentrations
- protein binding [4]: 75–90%
- drug unbound in plasma [5]: 40%
- clearance predicted in the mouse [6]: 918 mL/min/kg
- BCS class [7]: Class II
- permeability (BCS) [7]: high permeability
- solubility (BCS) [7]: low solubility
- brainstem concentration relative to cerebral cortex (times) [8]: more than 7
- concentration in brainstem tumor tissue [8, 14]: 550 ± 51 nM
- concentration in cerebral cortex [8, 14]: 70 ± 10 nM
- AUC1–7 for brain ([9]; 15 mg/kg IV, mice, trapezoidal rule, 1 h to 7 h): 250 ng·h/g
- concentration at 1 h [9, 15]: 60.5 ng/g and 63.2 ng/mL and 181 nM
- concentration at 2 h [9, 15]: 42.9 ± 5.4 ng/g
- concentration at 4 h [9, 15]: 33.2 ± 6.1 ng/g
- concentration at 7 h [9, 15]: 28.1 ng/g and 29.4 ng/mL and 84.1 nM
- Cmax [9, 16]: 72.4 ng/g
- Vd [9, 16]: 49.8 L/kg
- Kp [9, 17]: 2.63
- Kp at 1 h [9, 17]: 2.22
- Kp at 2 h [9, 17]: 5.67
- Kp at 4 h [9, 17]: 22.4
- Kp at 7 h [9, 17]: 12.1
- Vd [9, 18]: 53.8 L/kg
- clearance [9, 18]: 967 mL/min/kg
- concentration at 1 h [9, 18]: 27.3 ± 2.5 ng/mL
- concentration at 2 h [9, 18]: 7.56 ± 1.8 ng/mL
- concentration at 4 h [9, 18]: 1.48 ± 0.56 ng/mL
- concentration at 7 h [9, 18]: 2.33 ± 1.18 ng/mL
- AUC [9, 19]: 95 ng·h/mL
- Cmax [9, 19]: 132 ng/mL
- Vd [9, 19]: 140 L/kg
- clearance [9, 19]: 1360 mL/min/kg
- objective response (refractory solid tumors): No patient had an objective response
- patients with stable disease (refractory solid tumors): 3 patients
- tolerability (refractory solid tumors): acceptable tolerability
- volume of distribution [10]: 40.2 L/kg
- DIPG cultures demonstrating sensitivity (DIPG cultures): 12 of the 16
- concentrations in xenograft, intestine, bladder, and heart tissue versus plasma [11]: higher concentrations
- expected human brain nanomolar concentration ([12]; corresponding to 45.95 ng/g): approximately 142.2 nM
- expected human brain concentration ([12]; pediatric Cmax 20.7 ng/mL x brain to plasma ratio 2.22): approximately 45.95 ng/g
- protein binding [13]: approximately 60%
